Source: ChEMBL document CHEMBL4819098, “Novel 1,2,4-triazine-quinoline hybrids: The privileged scaffolds as potent multi-target inhibitors of LPS-induced inflammatory response via dual COX-2 and 15-LOX inhibition” (Eur J Med Chem, 2021)

Tests used:
[1] = target: T1, Prostaglandin G/H synthase 2 (Homo sapiens, UniProt P35354); assay: Inhibition of human recombinant COX-2 using arachidonic acid as substrate preincubated with enzyme for 20 mins followed by incubation with substrate for 2 mins by ADPH based fluorometric analysis
T1 sequence (P35354 whole entry): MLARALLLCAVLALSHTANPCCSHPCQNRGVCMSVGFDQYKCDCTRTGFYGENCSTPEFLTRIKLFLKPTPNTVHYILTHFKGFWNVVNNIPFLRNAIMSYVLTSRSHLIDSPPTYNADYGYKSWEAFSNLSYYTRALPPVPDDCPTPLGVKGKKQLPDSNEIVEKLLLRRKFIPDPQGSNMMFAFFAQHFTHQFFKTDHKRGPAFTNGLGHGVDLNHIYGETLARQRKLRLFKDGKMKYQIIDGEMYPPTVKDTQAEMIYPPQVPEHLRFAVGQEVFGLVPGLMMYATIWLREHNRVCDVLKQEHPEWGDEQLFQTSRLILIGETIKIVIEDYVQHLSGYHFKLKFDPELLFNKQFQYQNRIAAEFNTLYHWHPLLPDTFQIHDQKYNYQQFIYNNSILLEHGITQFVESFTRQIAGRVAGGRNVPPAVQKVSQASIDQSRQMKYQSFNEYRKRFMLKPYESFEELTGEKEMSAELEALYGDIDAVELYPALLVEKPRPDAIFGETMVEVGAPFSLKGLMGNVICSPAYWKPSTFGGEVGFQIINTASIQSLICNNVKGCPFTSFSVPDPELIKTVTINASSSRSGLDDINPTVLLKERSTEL

[2] = target: T2, Prostaglandin G/H synthase 1 (Ovis aries, UniProt P05979); assay: Inhibition of ovine COX-1 using arachidonic acid as substrate preincubated with enzyme for 20 mins followed by incubation with substrate for 2 mins by ADPH based fluorometric analysis
T2 sequence (P05979 whole entry): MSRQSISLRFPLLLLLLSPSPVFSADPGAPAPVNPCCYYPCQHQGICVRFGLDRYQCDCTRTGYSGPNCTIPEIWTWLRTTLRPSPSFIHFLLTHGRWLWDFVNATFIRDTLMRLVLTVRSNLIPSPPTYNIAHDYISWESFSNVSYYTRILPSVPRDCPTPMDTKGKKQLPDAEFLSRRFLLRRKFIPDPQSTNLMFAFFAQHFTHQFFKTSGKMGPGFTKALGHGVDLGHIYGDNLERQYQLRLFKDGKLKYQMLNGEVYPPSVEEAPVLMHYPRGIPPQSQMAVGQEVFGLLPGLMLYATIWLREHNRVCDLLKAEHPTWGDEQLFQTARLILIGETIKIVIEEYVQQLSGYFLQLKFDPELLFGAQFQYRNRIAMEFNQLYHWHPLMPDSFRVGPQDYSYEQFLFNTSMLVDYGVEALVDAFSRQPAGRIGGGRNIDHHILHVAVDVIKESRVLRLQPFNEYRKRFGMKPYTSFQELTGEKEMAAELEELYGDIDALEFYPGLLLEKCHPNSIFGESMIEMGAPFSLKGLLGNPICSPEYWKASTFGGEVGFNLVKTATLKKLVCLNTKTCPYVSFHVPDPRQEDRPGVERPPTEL

[3] = target: T2, Prostaglandin G/H synthase 1; assay: Inhibition of ovine COX-1 by colorimetric analysis
[4] = Inhibition of soybean 15-LOX using linolenic acid as substrate by spectrophotometric analysis; set-up: species or system Glycine max
[5] = target: T3, Prostaglandin G/H synthase 2 (Homo sapiens) (UniProt P35354); assay: Inhibition of COX-2 in human whole blood assessed as reduction in PGE2 production at 10 uM measured after 24 hrs by EIA; format: tissue-based
T3 sequence (whole entry): T1 sequence (P35354 whole entry)

[6] = target: COX-1 (Prostaglandin G/H synthase 1) (Homo sapiens, UniProt P23219); assay: Inhibition of COX-1 in human whole blood assessed as reduction in thromboxane B2 production at 10 uM measured after 1 hr by EIA; format: tissue-based
[7] = target: T2, Prostaglandin G/H synthase 1; assay: Inhibition of ovine COX-1 using arachidonic acid as substrate preincubated with enzyme for 5 mins followed by substrate addition by colorimetric analysis
RAW264.7 [8] = assay: Inhibition of LPS-induced 15(S)-HETE production in mouse RAW264.7 cells preincubated for 2 hrs followed by LPS stimulation and measured after 20 hrs by ELISA; format: functional, cell-based
RAW264.7 [9] = assay: Potency index, ratio of celecoxib IC50 to test compound IC50 for inhibition of LPS-induced 15(S)-HETE production in mouse RAW264.7 cells preincubated for 2 hrs followed by LPS stimulation and measured after 20 hrs by ELISA; format: functional; conditions: time 22 hrs
[10] = Selectivity index, ratio of IC50 for ovine COX-1 to IC50 for human recombinant COX-2
Summary of the method: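 Enzyme kit assay with ovine COX-1 and human recombinant COX-2. IC50 determined from three replicates. Selectivity index taken as IC50(COX-1)/IC50(COX-2).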

RAW264.7 [11] = assay: Cytotoxicity against mouse RAW264.7 cells assessed as reduction in cell viability by MTS assay; format: cell-based
Summary of the method: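 RAW 264.7 macrophage viability at the tested concentrations measured by MTS assay.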

RAW264.7 [12] = assay: Potency index, ratio of celecoxib IC50 to test compound IC50 for inhibition of LPS-induced IL-6 production in mouse RAW264.7 cells preincubated for 2 hrs followed by LPS stimulation and measured after 20 hrs by ELISA; format: functional; conditions: time 22 hrs
RAW264.7 [13] = assay: (§1) Antioxidant activity in mouse RAW264.7 cells assessed as inhibition of LPS-induced intracellular ROS production preincubated for 2 hrs followed by LPS stimulation and measured after 20 hrs by DCFH-DA staining based fluorescence analysis; format: functional, cell-based
[14] = target: T1, Prostaglandin G/H synthase 2; assay: Inhibition of human recombinant COX-2 using arachidonic acid as substrate preincubated with enzyme for 5 mins followed by substrate addition by colorimetric analysis
RAW264.7 [15] = assay: Potency index, ratio of diclofenac sodium IC50 to test compound IC50 for inhibition of LPS-induced IL-6 production in mouse RAW264.7 cells preincubated for 2 hrs followed by LPS stimulation and measured after 20 hrs by ELISA; format: functional; conditions: time 22 hrs
RAW264.7 [16] = assay: Inhibition of LPS-induced TNFalpha production in mouse RAW264.7 cells preincubated for 2 hrs followed by LPS stimulation and measured after 20 hrs by ELISA; format: functional, cell-based
RAW264.7 [17] = assay: Inhibition of LPS-induced IL-6 production in mouse RAW264.7 cells preincubated for 2 hrs followed by LPS stimulation and measured after 20 hrs by ELISA; format: functional, cell-based
RAW264.7 [18] = assay: as §1, with “Potency index, ratio of celecoxib IC50 to test compound IC50 for antioxidant” for “Antioxidant”; format: functional; conditions: time 22 hrs
[19] = Inhibition of soybean 15-LOX using arachidonic acid or linolenic acid as substrate in presence of hydrogen peroxide incubated for 5 mins by colorimetric analysis; set-up: species or system Glycine max
[20] = target: T3, Prostaglandin G/H synthase 2 (Homo sapiens); assay: Potency index, ratio of diclofenac sodium IC50 to test compound IC50 for human recombinant COX-2 using arachidonic acid as substrate preincubated with enzyme for 5 mins followed by substrate addition by colorimetric analysis
[21] = target: T4, Prostaglandin G/H synthase 2 (Ovis aries, UniProt P79208); assay: Inhibition of ovine COX-2 using arachidonic acid as substrate preincubated with enzyme for 5 mins followed by incubation with substrate for 5 mins by colorimetric analysis
T4 sequence (P79208 whole entry): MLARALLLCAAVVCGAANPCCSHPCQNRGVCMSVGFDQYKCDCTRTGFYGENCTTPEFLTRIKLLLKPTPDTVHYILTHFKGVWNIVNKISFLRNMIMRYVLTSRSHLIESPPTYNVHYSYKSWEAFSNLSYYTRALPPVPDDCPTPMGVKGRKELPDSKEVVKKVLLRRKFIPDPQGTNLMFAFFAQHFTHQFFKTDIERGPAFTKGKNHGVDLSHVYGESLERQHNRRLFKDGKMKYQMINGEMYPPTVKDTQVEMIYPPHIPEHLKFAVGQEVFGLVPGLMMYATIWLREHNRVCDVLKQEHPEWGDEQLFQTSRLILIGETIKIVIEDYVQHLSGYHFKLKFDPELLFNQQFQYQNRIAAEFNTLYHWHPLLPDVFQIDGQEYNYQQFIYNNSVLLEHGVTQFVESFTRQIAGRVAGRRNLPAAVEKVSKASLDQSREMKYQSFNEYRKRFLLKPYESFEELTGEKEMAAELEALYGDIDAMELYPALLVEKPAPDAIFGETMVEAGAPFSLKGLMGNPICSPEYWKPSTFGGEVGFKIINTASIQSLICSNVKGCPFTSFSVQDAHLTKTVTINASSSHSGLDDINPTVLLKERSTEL

[22] = Inhibition of soybean 5-LOX; set-up: species or system Glycine max
[23] = target: T2, Prostaglandin G/H synthase 1; assay: Inhibition of ovine COX-1 using arachidonic acid as substrate preincubated with enzyme for 5 mins followed by incubation with substrate for 5 mins by colorimetric analysis
[24] = target: T1, Prostaglandin G/H synthase 2; assay: Inhibition of COX-2 (unknown origin) using arachidonic acid as substrate preincubated with enzyme for 1 min followed by substrate addition by fluorometric analysis
[25] = target: T4, Prostaglandin G/H synthase 2; assay: Inhibition of ovine COX-2 by EIA
[26] = target: T2, Prostaglandin G/H synthase 1; assay: Inhibition of ovine COX-1 by EIA

Sequence of COX-1 (Prostaglandin G/H synthase 1) (P23219 whole entry): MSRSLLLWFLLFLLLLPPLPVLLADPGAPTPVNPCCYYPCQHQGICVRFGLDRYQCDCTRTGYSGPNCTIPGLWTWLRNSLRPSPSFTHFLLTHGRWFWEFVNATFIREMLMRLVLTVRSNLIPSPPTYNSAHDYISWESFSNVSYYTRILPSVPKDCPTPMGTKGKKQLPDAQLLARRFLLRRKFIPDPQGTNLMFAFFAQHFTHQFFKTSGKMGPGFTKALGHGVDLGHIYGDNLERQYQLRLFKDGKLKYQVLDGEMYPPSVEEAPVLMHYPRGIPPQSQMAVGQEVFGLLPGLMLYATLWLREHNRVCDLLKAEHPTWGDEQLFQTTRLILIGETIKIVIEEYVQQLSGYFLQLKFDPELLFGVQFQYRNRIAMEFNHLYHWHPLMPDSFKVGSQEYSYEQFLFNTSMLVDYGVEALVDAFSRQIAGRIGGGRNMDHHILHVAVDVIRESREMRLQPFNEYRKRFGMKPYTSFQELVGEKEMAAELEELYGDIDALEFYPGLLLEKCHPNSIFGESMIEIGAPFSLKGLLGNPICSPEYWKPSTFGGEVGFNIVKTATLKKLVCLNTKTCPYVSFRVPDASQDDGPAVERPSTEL

## COc1ccc(-c2cc(-c3nnc(SC/C(=N/O)c4ccccc4)n3-c3ccccc3)c3ccccc3n2)cc1
[1]
  IC50: 1600 nM
[2]
  IC50: 480 nM

## COc1ccc(/C=C2\N=C(c3cccnc3)N(c3ccccc3)NC2=O)cc1
[3]
  IC50: 100 nM

## COc1ccc(C2=C(c3ccc(OC)cc3)NNC(N/N=C/c3ccc(F)cc3)=N2)cc1
[4]
  IC50: 124000 nM
[5]
  inhibition: 72%
[6]
  inhibition at 1 h, 10 µM: 69%

## O=c1c(Cc2ccccc2)n[nH]c(=S)n1/N=C/c1cc2cc(OCc3ccccc3)ccc2nc1O
[7]
  IC50: 12500 nM
RAW264.7 [8]
  IC50: 170 nM
RAW264.7 [9]
  Ratio IC50: 43
[10]
  Ratio IC50: 266
RAW264.7 [11]
  Activity: Non-Toxic
RAW264.7 [12]
  Ratio IC50: 1.5
RAW264.7 [13]
  IC50: 1020 nM
[14]
  IC50: 47 nM
RAW264.7 [15]
  Ratio IC50: 1.7
RAW264.7 [16]
  IC50: 19200 nM
RAW264.7 [17]
  IC50: 7700 nM
RAW264.7 [18]
  Ratio IC50: 11
[19]
  IC50: 1810 nM
[20]
  Ratio IC50: 17.9

## COc1ccc(-c2nn(-c3ccc(Cl)cc3)cc2/C=C/c2cc(C(=O)N3CCOCC3)c3cc(Cl)ccc3n2)cc1
[21]
  IC50: 100 nM
[22]
  IC50: 1870 nM
[23]
  IC50: 11400 nM

## COc1ccc2ccc(F)c(CC(=O)N/N=C/c3ccc(C(F)(F)F)cc3)c2n1
[24]
  IC50: 130 nM

## CCOC(=O)c1cnn(C(=O)c2cc(-c3ccc(Cl)cc3)nc3ccc(OC)cc23)c1N
[25]
  IC50: 260 nM
[26]
  IC50: > 50000 nM
